Columns and labels:
[1] = test system: Kidney; experiment: Toxicity in mouse assessed as effect on calcium level in kidney per gram of organ at 0.4 mmol/kg, ip qd for 5 days; type: organism-based; details: in vivo, 120 h
[2] = test system: Kidney; experiment: Toxicity in mouse assessed as effect on zinc level in kidney per gram of organ at 0.4 mmol/kg, ip qd for 5 days; type: organism-based; details: in vivo, 120 h
[3] = test system: Brain; experiment: Detoxification activity against lead-induced toxicity in mouse assessed as reduction lead level in brain per gram of organ at 0.4 mmol/kg, ip qd for 5 days measured 24 hrs last post dose by synchrotron X-ray fluorescence analysis; type: functional
Method in brief: (§1)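 Lead-loaded mice were given normal saline vehicle (negative control) or test agent at 0.2, 0.4 or 0.6 mmol/kg. Lead was measured in liver, kidney, left femur and brain and reported as mean ± SD µg Pb/g organ against the NS group.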

[4] = test system: Mus musculus; experiment: Toxicity in mouse assessed as change in bodyweight at 0.4 mmol/kg, ip qd for 5 days; type: organism-based; details: in vivo, 120 h
Method in brief: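 Lead-loaded mice were given normal saline vehicle or test agent at 0.4 mmol/kg. Body weights were recorded and compared with the NS group to assess growth.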

[5] = test system: Caco-2; experiment: Efflux ratio of permeability […] in human Caco2 cells at 4 mM up to 120 mins by HPLC analysis; type: ADME, cell-based; details: caco-2, 2 h, 4000 µM
Method in brief: (§2)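 Permeability measured across Caco-2 cell monolayers.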

[6] = Detoxification activity against lead-induced toxicity in mouse assessed as reduction lead level in feces at 0.4 mmol/kg, ip qd for 5 days measured 24 hrs last post dose by synchrotron X-ray fluorescence analysis; type: functional
Method in brief: (§3)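 Lead-loaded mice were given normal saline vehicle, DL-penicillamine or NaDMS (positive controls), or test agent, each at 0.4 mmol/kg; n = 12 per group. Lead was measured in feces and urine and reported as mean ± SD µg Pb/g excrement against the NS group.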

[7] = test system: Kidney; experiment: Toxicity in mouse assessed as effect on copper level in kidney per gram of organ at 0.4 mmol/kg, ip qd for 5 days; type: organism-based; details: in vivo, 120 h
[8] = test system: Brain; experiment: Toxicity in mouse assessed as effect on iron level in brain per gram of organ at 0.4 mmol/kg, ip qd for 5 days; type: organism-based; details: in vivo, 120 h
[9] = test system: Brain; experiment: Toxicity in mouse assessed as effect on zinc level in brain per gram of organ at 0.4 mmol/kg, ip qd for 5 days; type: organism-based; details: in vivo, 120 h
[10] = test system: Liver; experiment: Toxicity in mouse assessed as effect on copper level in liver per gram of organ at 0.4 mmol/kg, ip qd for 5 days; type: organism-based; details: in vivo, 120 h
[11] = test system: Liver; experiment: Detoxification activity against lead-induced toxicity in mouse assessed as reduction lead level in liver per gram of organ at 0.4 mmol/kg, ip qd for 5 days measured 24 hrs last post dose by synchrotron X-ray fluorescence analysis; type: functional; method in brief: as §1
[12] = test system: Brain; experiment: Toxicity in mouse assessed as effect on copper level in brain per gram of organ at 0.4 mmol/kg, ip qd for 5 days; type: organism-based; details: in vivo, 120 h
[13] = test system: Kidney; experiment: Toxicity in mouse assessed as effect on manganese level in kidney per gram of organ at 0.4 mmol/kg, ip qd for 5 days; type: organism-based; details: in vivo, 120 h
[14] = test system: Kidney; experiment: Detoxification activity against lead-induced toxicity in mouse assessed as reduction lead level in kidney per gram of organ at 0.4 mmol/kg, ip qd for 5 days measured 24 hrs last post dose by synchrotron X-ray fluorescence analysis; type: functional; method in brief: as §1
[15] = Apparent permeability from basolateral to apical side of human Caco2 cells at 4 mM up to 120 mins by HPLC analysis; type: ADME, cell-based; details: Caco-2; method in brief: as §2
[16] = test system: Femur; experiment: Detoxification activity against lead-induced toxicity in mouse assessed as reduction lead level in femurs per gram of organ at 0.4 mmol/kg, ip qd for 5 days measured 24 hrs last post dose by synchrotron X-ray fluorescence analysis; type: functional; method in brief: as §1
[17] = Detoxification activity against lead-induced toxicity in mouse assessed as reduction lead level in urine at 0.4 mmol/kg, ip qd for 5 days measured 24 hrs last post dose by synchrotron X-ray fluorescence analysis; type: functional; method in brief: as §3
[18] = test system: Liver; experiment: Toxicity in mouse assessed as effect on zinc level in liver per gram of organ at 0.4 mmol/kg, ip qd for 5 days; type: organism-based; details: in vivo, 120 h
[19] = test system: Liver; experiment: Toxicity in mouse assessed as effect on manganese level in liver per gram of organ at 0.4 mmol/kg, ip qd for 5 days; type: organism-based; details: in vivo, 120 h
[20] = test system: Brain; experiment: Toxicity in mouse assessed as effect on manganese level in brain per gram of organ at 0.4 mmol/kg, ip qd for 5 days; type: organism-based; details: in vivo, 120 h
[21] = test system: Liver; experiment: Toxicity in mouse assessed as effect on iron level in liver per gram of organ at 0.4 mmol/kg, ip qd for 5 days; type: organism-based; details: in vivo, 120 h
[22] = Apparent permeability from apical to basolateral side of human Caco2 cells at 4 mM up to 120 mins by HPLC analysis; type: ADME, cell-based; details: Caco-2; method in brief: as §2
[23] = test system: Kidney; experiment: Toxicity in mouse assessed as effect on iron level in kidney per gram of organ at 0.4 mmol/kg, ip qd for 5 days; type: organism-based; details: in vivo, 120 h
[24] = test system: Liver; experiment: Toxicity in mouse assessed as effect on calcium level in liver per gram of organ at 0.4 mmol/kg, ip qd for 5 days; type: organism-based; details: in vivo, 120 h
[25] = test system: Brain; experiment: Toxicity in mouse assessed as effect on calcium level in brain per gram of organ at 0.4 mmol/kg, ip qd for 5 days; type: organism-based; details: in vivo, 120 h
[26] = test system: Brain; experiment: Detoxification activity against lead-induced toxicity in mouse assessed as reduction lead level in brain per gram of organ at 0.6 mmol/kg, ip qd for 5 days measured 24 hrs last post dose by synchrotron X-ray fluorescence analysis; type: functional; method in brief: as §1
[27] = test system: Femur; experiment: Detoxification activity against lead-induced toxicity in mouse assessed as reduction lead level in femurs per gram of organ at 0.2 mmol/kg, ip qd for 5 days measured 24 hrs last post dose by synchrotron X-ray fluorescence analysis; type: functional; method in brief: as §1
[28] = test system: Femur; experiment: Detoxification activity against lead-induced toxicity in mouse assessed as reduction lead level in femurs per gram of organ at 0.6 mmol/kg, ip qd for 5 days measured 24 hrs last post dose by synchrotron X-ray fluorescence analysis; type: functional; method in brief: as §1
[29] = test system: Kidney; experiment: Detoxification activity against lead-induced toxicity in mouse assessed as reduction lead level in kidney per gram of organ at 0.6 mmol/kg, ip qd for 5 days measured 24 hrs last post dose by synchrotron X-ray fluorescence analysis; type: functional; method in brief: as §1
[30] = test system: Liver; experiment: Detoxification activity against lead-induced toxicity in mouse assessed as reduction lead level in liver per gram of organ at 0.6 mmol/kg, ip qd for 5 days measured 24 hrs last post dose by synchrotron X-ray fluorescence analysis; type: functional; method in brief: as §1
[31] = test system: Liver; experiment: Detoxification activity against lead-induced toxicity in mouse assessed as reduction lead level in liver per gram of organ at 0.2 mmol/kg, ip qd for 5 days measured 24 hrs last post dose by synchrotron X-ray fluorescence analysis; type: functional; method in brief: as §1
[32] = test system: Kidney; experiment: Detoxification activity against lead-induced toxicity in mouse assessed as reduction lead level in kidney per gram of organ at 0.2 mmol/kg, ip qd for 5 days measured 24 hrs last post dose by synchrotron X-ray fluorescence analysis; type: functional; method in brief: as §1
[33] = test system: Brain; experiment: Detoxification activity against lead-induced toxicity in mouse assessed as reduction lead level in brain per gram of organ at 0.2 mmol/kg, ip qd for 5 days measured 24 hrs last post dose by synchrotron X-ray fluorescence analysis; type: functional; method in brief: as §1

SMILES | Activity [1] [µg/g] | Activity [2] [µg/g] | Activity [3] [µg/g] | Activity [4] [g] | Activity [6] [µg/g] | Activity [7] [µg/g] | Activity [8] [µg/g] | Activity [9] [µg/g] | Activity [10] [µg/g] | Activity [11] [µg/g] | Activity [12] [µg/g] | Activity [13] [µg/g] | Activity [14] [µg/g] | Activity [16] [µg/g] | Activity [17] [µg/g] | Activity [18] [µg/g] | Activity [19] [µg/g] | Activity [20] [µg/g] | Activity [21] [µg/g] | Activity [23] [µg/g] | also measured
CC[C@H](C)[C@H](NC(=O)C1SC(C)(C)SC1C(=O)O)C(=O)O (stereo not given in full) | 75.99 | 27.41 | 1.42 | 30.6 | 4.1 | 3.54 | 56.49 | 33 | 3.73 | 5 | 2.48 | 1.44 | 6.49 | 14.32 | 2.42 | 36.79 | 1.34 | 0.75 | 152.94 | 92.98 | Ratio [5]: 2.9; Papp B→A at 2 h, 4000 µM [15]: 4.91 ×10⁻⁶ cm/s; Papp A→B at 2 h, 4000 µM [22]: 14.2 ×10⁻⁶ cm/s; Activity [24]: 59.96 µg/g; Activity [25]: 69 µg/g
CC1(C)SC(C(=O)O)C(C(=O)N[C@@H](CC(N)=O)C(=O)O)S1 (stereo not given in full) | 76.36 | 28.13 | 0.58 | 31.3 | 4.71 | 3.72 | 57.5 | 34.95 | 3.74 | 3.99 | 2.58 | 1.42 | 7.06 | 16.62 | 2.12 | 37.92 | 1.38 | 0.69 | 153.07 | 94.84 | Ratio [5]: 3.23; Papp B→A at 2 h, 4000 µM [15]: 5.15 ×10⁻⁶ cm/s; Papp A→B at 2 h, 4000 µM [22]: 16.6 ×10⁻⁶ cm/s; Activity [24]: 60.41 µg/g; Activity [25]: 71.3 µg/g
CC1(C)SC(C(=O)O)C(C(=O)N[C@@H](CC(=O)O)C(=O)O)S1 (stereo not given in full) | 76.47 | 27.89 | 1.22 | 31.1 | 4.8 | 3.53 | 56.37 | 34.8 | 3.61 | 3.82 | 2.4 | 1.32 | 7.09 | 11.1 | 2.83 | 37.69 | 1.35 | 0.78 | 154.86 | 93.98 | Activity [26]: 0.84 µg/g; Activity [27]: 17.21 µg/g; Activity [28]: 9.64 µg/g; Activity [29]: 5.9 µg/g; Activity [30]: 2.77 µg/g; Activity [31]: 5.81 µg/g; Activity [32]: 7.68 µg/g; Activity [33]: 1.69 µg/g; Activity [24]: 59.89 µg/g; Activity [25]: 68.28 µg/g
CSCC[C@H](NC(=O)C1SC(C)(C)SC1C(=O)O)C(=O)O (stereo not given in full) | 77.39 | 27.79 | 0.91 | 30 | 4.35 | 3.65 | 56.6 | 33.66 | 3.59 | 3.51 | 2.41 | 1.37 | 6.36 | 13.71 | 2.26 | 36.78 | 1.39 | 0.73 | 153.33 | 93.88 | Ratio [5]: 3.11; Papp B→A at 2 h, 4000 µM [15]: 5.05 ×10⁻⁶ cm/s; Papp A→B at 2 h, 4000 µM [22]: 15.7 ×10⁻⁶ cm/s; Activity [24]: 59.64 µg/g; Activity [25]: 70.51 µg/g
CC1(C)SC(C(=O)O)C(C(=O)O)S1 (stereo not given) | 75.94 | 28 | 1.42 | 29 | 4.57 | 3.4 | 56.6 | 34.54 | 3.61 | 4.02 | 2.42 | 1.3 | 7.12 | 15.47 | 1.93 | 36.66 | 1.36 | 0.7 | 152.9 | 95.1 | Ratio [5]: 2.91; Papp B→A at 2 h, 4000 µM [15]: 4.68 ×10⁻⁶ cm/s; Papp A→B at 2 h, 4000 µM [22]: 13.7 ×10⁻⁶ cm/s; Activity [24]: 58.87 µg/g; Activity [25]: 71.33 µg/g

Source: ChEMBL document CHEMBL1681713, “Lead detoxification activities and ADMET hepatotoxicities of a class of novel 5-(1-carbonyl-L-amino-acid)-2,2-dimethyl-[1,3]dithiolane-4-carboxylic acids” (Bioorg Med Chem Lett, 2011)
